Bioassay records: PubChem BioAssay, Broad Institute
SKKanGAS inh: inhibitors of SKKanGAS S. pyogenes growth in kanamycin (SK-promoter or general growth effect); AID 1662; inhibition, % at 7.5 µM; BacTiter-Glo, 6 h; hit rate 1.3% among 300,000;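 active = mean replicate score, as percent of positive control median, at least 50; inconclusive = mean below 50 but one replicate at or above 50; inactive = mean and every replicate below 50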;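 note: strain carries kanamycin resistance gene driven by streptokinase promoter and grows in 40 µg/ml kanamycin; loss of luminescence reflects streptokinase promoter inhibition or plain growth inhibition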
PfHsp90 set2: growth inhibition of yeast expressing Plasmodium Hsp90; hit rate 0.32% among 310,000; AID 504621; S. cerevisiae expressing PfHsp90, BacTiter-Glo ATP, 48 h; yeast lacking PDR1 and PDR3 efflux regulators; inhibition, % at 9.4 µM;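 active = every replicate shows inhibition above about 80%, whatever the replicate mean, limit read from the data; inconclusive = mean inhibition reaches the set limit but some replicate falls short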
T cruzi inh: blocks replication of Trypanosoma cruzi; T. cruzi beta-gal in NIH3T3, luminescence, 90 h; inhibition, % (no concentration beside the values); hit rate 1.4% among 300,000; AID 1885;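 active = mean inhibition across valid replicates above about 55%, limit read from the data; inconclusive = mean below that limit but half or more replicates reach it; inactive = mean below it, under half of replicates reach it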;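 note: signal also drops with host cell toxicity which is not excluded here; higher percent means less beta-gal luminescence so fewer parasites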
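Material: NIH/3T3 host cells with β-galactosidase reporter T. cruzi; Input: 5,000 host fibroblasts per well; Medium: DMEM, 2% fetal bovine serum; Compound: 50 nL DMSO compound solution per well; Schedule: 3 h host attachment, then at least 90 h co-culture; Detection: luminescent β-galactosidase signal after 60 min lysis.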
Beta apoptosis: blocks beta cell apoptosis. hit rate 0.8% among 300,000. AID 435005. INS-1E cytokine-induced death, ATP luminescence, 48 h; percent of positive-control rescue, neutral wells zero. protection from apoptosis, % (concentration not given with the values);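 active = Every replicate reaches about 75%, or at least half do and their mean reaches it too, limit read from the data; inconclusive = At least half of replicates reach the limit but their mean does not; inactive = Under half of replicates reach the limit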;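 note: higher means more ATP so stronger rescue from cytokine killing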
CSC inhib: cancer stem cell inhibition; cancer stem cell-like cells viability, luminescence; inhibition, % at 7.5 µM; hit rate 1.1% among 300,000; in the data active = inhibition above about 75%; inconclusive = no clear call, values can overlap the other calls; tested in HMLE shEcad cells
HIF activator: HIF pathway transcriptional activation | hit rate 0.32% among 300,000 | activation, % at 7.5 µM (by protocol) | U2OS HRE-luciferase reporter, luminescence; normalized: DMSO 0%, desferrioxamine 100%;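 active = mean activation of at least 10% of the iron chelator positive control signal, with at least half of replicates also reaching 10%; inconclusive = mean and replicate majority disagree about reaching 10%; inactive = mean and most replicates under 10%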
Large screens that a line does not name were inactive. This is a sample that favours compounds with a hit; in the whole collection about 3.6% have one here.

CCCCCCC(=O)N/N=C/c1c(O)n(C(C)CC)c(=S)[nH]c1=O (stereo not given)	SKKanGAS inh 90 (no result: T cruzi inh, HIF activator)
Oc1ccccc1/C=N/NP(=S)(c1ccccc1)c1ccccc1	CSC inhib 97 (no result: PfHsp90 set2)
Oc1cc(Cl)ccc1Oc1ccc(Cl)cc1Cl	PfHsp90 set2 95
CC(=O)OC1C(=O)OCC23CCC4(C)OC4C2OC2CC(OC(=O)C=CC=CC(=O)OCCC1C)C3(C)C21CO1 (stereo not given)	PfHsp90 set2 131 (no result: SKKanGAS inh, T cruzi inh, Beta apoptosis, CSC inhib, HIF activator)
CC(O)C1C=CC=CC(=O)OC2CC3OC4C5OC5(C)CCC4(COC(=O)C4OC4(C)C(O)CO1)C2(C)C31CO1 (stereo not given)	none (no result: SKKanGAS inh, T cruzi inh, Beta apoptosis, CSC inhib, HIF activator)
CCCCn1c(O)c(C(C)=NCc2ccco2)c(=O)[nH]c1=O	none
CC(C)(C)c1cc([N+](=O)[O-])cc(C(C)(C)C)c1O	Beta apoptosis 100 (no result: PfHsp90 set2)
COc1ccc(CN2Cc3cnnn3-c3ccccc3C2C)cc1 (stereo not given)	none (no result: SKKanGAS inh, T cruzi inh, Beta apoptosis, CSC inhib, HIF activator)
CC(=O)OC1CC(OC2C(O)CC(OC3C(O)CC(OC4CCC5(C)C(CCC6C5CCC5(C)C(C7=CC(=O)OC7)CCC65O)C4)OC3C)OC2C)OC(C)C1OC1OC(CO)C(O)C(O)C1O (stereo not given)	none (no result: SKKanGAS inh, T cruzi inh, Beta apoptosis, CSC inhib, HIF activator)
COc1cc2c(cc1OC)[C@@H]1C(=O)c3ccc4c(c3O[C@@H]1CO2)C[C@H](C(C)C)O4	Beta apoptosis 133
Oc1ccc(/C=N/NP(=S)(c2ccccc2)c2ccccc2)c(O)c1O	none
COc1cccc(C(=O)C2CCCN(Cc3ccc(F)cc3)C2)c1 (stereo not given)	none
O=C(c1ccc(Cl)cc1)C1CCCN(C2CCSCC2)C1 (stereo not given)	none
CCOC(=O)c1c(C=O)c2ccccc2n1Cc1ccccc1F	none
CCn1c(NN=O)nc2ccccc21	T cruzi inh inconclusive, Beta apoptosis 99
COC(=O)C1=Nc2ccccc2/C1=C\c1c(O)n(-c2ccc(Br)cc2)c(=O)[nH]c1=O	none (no result: SKKanGAS inh, T cruzi inh, HIF activator)
O=c1[nH]c2ccccc2c(=O)n1-c1ccc(Cl)cc1Cl	none
CC12CC(=O)C3C(CCC4CC(=O)C=CC43C)C1CCC2=O (stereo not given)	none (no result: SKKanGAS inh, T cruzi inh, Beta apoptosis, CSC inhib, HIF activator)
CCn1cc(CN2CCCC(C(=O)c3cccc(OC)c3)C2)c(C)n1 (stereo not given)	T cruzi inh 58
CCCCCCC(Cl)(Cn1ccnc1)c1ccccc1 (stereo not given)	PfHsp90 set2 101
Clc1ccc(COC(Cn2ccnc2)c2ccc(Cl)cc2Cl)c(Cl)c1 (stereo not given)	SKKanGAS inh 108, PfHsp90 set2 81, CSC inhib 102
O=C(N/N=C/c1c(O)n(Cc2ccccc2)c(=O)[nH]c1=O)c1ccccc1O	SKKanGAS inh 84
CCn1c(P(C)(=O)O)nc2ccccc21	none
O=[N+]([O-])c1ccccc1-c1cc(-c2ccccc2)cc(-c2ccccc2)[n+]1Cc1ccccc1Cl	T cruzi inh 56, Beta apoptosis 134 (no result: PfHsp90 set2)
O=C1C=CC(=O)C2C1C1(Cl)C(Cl)=C(Cl)C2(Cl)C1(Cl)Cl (stereo not given)	PfHsp90 set2 92 (no result: SKKanGAS inh, T cruzi inh, Beta apoptosis, CSC inhib, HIF activator)
CN/C=C(/Cl)P(=O)(OC(C)C)OC(C)C	none (no result: Beta apoptosis)
CCC(=NCCCn1ccnc1)c1c(O)n(Cc2ccccc2)c(=O)[nH]c1=O	none
O=C1CN(O)C(c2ccccc2)=c2cc(Cl)ccc2=N1	none
CC[C@H](C)/C=C(C)/C=C/C1=CC2=C(Cl)C(=O)[C@](C)(OC(C)=O)C(=O)C2=CO1	PfHsp90 set2 105 (no result: SKKanGAS inh, T cruzi inh, Beta apoptosis, CSC inhib, HIF activator)
COC(=O)C1=C(c2ccc(-c3ccccc3)c(F)c2)C[C@@H]2CC[C@H]1N2C(=O)NCCc1ccccc1	none (no result: SKKanGAS inh, T cruzi inh, HIF activator)
C/C1=C\[C@@H](C)C/C=C/[C@H]2[C@@H]3O[C@]3(C)[C@@H](C)[C@H]3[C@H](Cc4c[nH]c5ccccc45)NC(=O)[C@]32C(=O)/C=C/C(=O)[C@@H]1O	none (no result: Beta apoptosis)
Nc1ccc(N2CCN(Cc3ccccc3Cl)CC2)c(Cl)c1	CSC inhib 79
COc1cccc(C(=O)C2CCCN(Cc3ccc4nsnc4c3)C2)c1 (stereo not given)	HIF activator 243
CCCCCCC(=O)N/N=C/c1c(O)n(CCc2ccccc2)c(=O)[nH]c1=O	SKKanGAS inh 86 (no result: T cruzi inh, HIF activator)
COC12C(COC(N)=O)C3=C(C(=O)C(C)=C(N)C3=O)N1CC1C2N1C (stereo not given)	SKKanGAS inh 111, T cruzi inh 58
O=C(N/N=C/c1c(O)n(CCc2ccccc2)c(=O)[nH]c1=O)c1ccccc1O	SKKanGAS inh 103
C[C@]12CCC3C(CC[C@H]4C[C@@H](O)CC[C@]34C)C1C[C@@H](Br)[C@@H]2O (stereo not given in full)	none (no result: SKKanGAS inh, PfHsp90 set2, T cruzi inh, HIF activator)
CCCn1ncc(CN2CCCC(C(=O)c3cccc(OC)c3)C2)c1C (stereo not given)	T cruzi inh 68
O=C(N/N=C/c1c(O)n(Cc2ccc(F)cc2)c(=O)[nH]c1=O)c1ccccc1O	SKKanGAS inh 97
NC(=O)c1cc([N+](=O)[O-])cc([N+](=O)[O-])c1	none (no result: SKKanGAS inh, T cruzi inh, Beta apoptosis, CSC inhib, HIF activator)
COc1cc(OC)c([C@H]2C=C(C)[C@H]3C[C@@H]2C3(C)C)c(OC)c1	SKKanGAS inh 97
CC1=CC2/C=C(\C)CCC(O)C(O)/C=C/C(=O)C23C(=O)NC(CC(C)C)C3C1C (stereo not given)	T cruzi inh 67, Beta apoptosis 106
c1ccc(P(c2ccccn2)c2ccccn2)cc1	none
Clc1ccccc1CN1CCN(c2ccccc2)CC1	none (no result: Beta apoptosis, CSC inhib)
COc1ccc(Cn2c(O)c(/C=N/NC(=O)c3ccccc3O)c(=O)[nH]c2=O)cc1	none
O=c1[nH]cc(COCC(F)(F)C(F)(F)C(F)(F)F)c(=O)[nH]1	none
O=c1[nH]c(=O)n(-c2ccccc2)c(O)c1/C=C1/C(c2ccccc2)=Nc2ccccc21	CSC inhib 88
CCOP(=O)(Cc1cc(C(=O)CC)c(C)o1)OCC	none (no result: PfHsp90 set2)
CC[C@@H](O)C[C@H]1CCC[C@@]2(C[C@@H]3OC(=O)/C=C/[C@@](C)(O)[C@@H](O)[C@H](C)[C@@H](O)[C@H](OC4CCC(N(C)C)C(C)O4)[C@@H](O)[C@](C)(O)CCCCC/C=C/[C@@H]4CC(C)(C)O[C@@]4(O)C[C@H](O2)[C@H]3C)O1 (stereo not given in full)	none (no result: SKKanGAS inh, T cruzi inh, Beta apoptosis, CSC inhib, HIF activator)
COc1cc2c(cc1OC)C1C(=O)c3ccc4c(c3OC1CO2)CC(C(C)C)O4 (stereo not given)	none (no result: SKKanGAS inh, T cruzi inh, Beta apoptosis, CSC inhib, HIF activator)
C[C@@H]1O[C@@H](O[C@@H]2C=C3CC[C@@H]4C(CC[C@]5(C)[C@@H](c6ccc(=O)oc6)CC[C@]45O)[C@@]3(C)CC2)[C@H](O)[C@H](O)[C@H]1O (stereo not given in full)	CSC inhib 107 (no result: SKKanGAS inh, T cruzi inh, HIF activator)
CC(C)=CCSc1nnc([C@@H](N)Cc2c[nH]c3ccccc23)o1	HIF activator 18
